Results published in ChEMBL document CHEMBL4007411, “Design, Synthesis, and Biological Evaluation of Coupled Bioactive Scaffolds as Potential Anticancer Agents for Dual Targeting of Dihydrofolate Reductase and Thioredoxin Reductase” (J Med Chem, 2017).
Active and inactive are the calls of the source. No cut-off for these calls is given here.

How the values were obtained:
MCF7 = assay: Antiproliferative activity against human MCF7 cells after 72 hrs by MTT assay; format: functional; settings: for GI50 / LC50 (concentration killing 50% of cells present at T0): MCF7, 72 h
Summary of the method: (§1)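 Cells kept in RPMI 1640 with 10% FBS, penicillin and streptomycin at 37°C and 5% CO2. Seeded at 1.0 x 10^4/well and left to adhere overnight. Serial dilutions made in medium from DMSO stocks. MTT at 400 µg/ml final for 4 h, read at T0 and after 72 h. Formazan dissolved in DMSO:glycine pH 10.5, A550. GI50 and LC50 interpolated from absorbance versus log concentration.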

[1] = target: T1, Thioredoxin reductase 1, cytoplasmic (Rattus norvegicus, UniProt O89049); assay: Inhibition of […] thioredoxin reductase after 60 mins by DTNB reduction assay
T1 sequence (O89049 whole entry): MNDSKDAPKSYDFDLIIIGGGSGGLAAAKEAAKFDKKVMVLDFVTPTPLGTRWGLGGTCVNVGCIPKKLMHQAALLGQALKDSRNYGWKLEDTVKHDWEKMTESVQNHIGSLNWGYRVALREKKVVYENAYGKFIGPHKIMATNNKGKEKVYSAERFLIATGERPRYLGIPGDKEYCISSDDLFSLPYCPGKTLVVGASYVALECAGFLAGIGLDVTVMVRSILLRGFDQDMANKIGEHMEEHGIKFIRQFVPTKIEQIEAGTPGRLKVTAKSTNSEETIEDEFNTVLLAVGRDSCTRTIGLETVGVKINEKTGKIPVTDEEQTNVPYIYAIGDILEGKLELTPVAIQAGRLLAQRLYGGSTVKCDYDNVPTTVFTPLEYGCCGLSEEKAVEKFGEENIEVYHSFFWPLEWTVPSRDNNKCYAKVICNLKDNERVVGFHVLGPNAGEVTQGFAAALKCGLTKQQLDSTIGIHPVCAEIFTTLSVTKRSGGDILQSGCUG
Summary of the method: (§2)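 Rat liver TrxR at 2.1 units/ml preincubated with a range of test concentrations and 200 µM NADPH in 50 mM Tris-HCl, 1 mM EDTA, pH 7.5, at room temperature for 30 or 60 min. Equal volume of buffer with 5 mM DTNB and 200 µM NADPH then added. A412 followed over 2 min. Activity as % of vehicle Vmax; IC50 from log concentration plot.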

[2] = target: T1, Thioredoxin reductase 1, cytoplasmic; assay: Inhibition of […] thioredoxin reductase after 30 mins by DTNB reduction assay; summary of the method: as §2
HCT-116 = assay: Antiproliferative activity against human HCT116 cells after 72 hrs by MTT assay; format: functional; settings: for GI50 / CC50: HCT-116, 72 h; for CC50: read-out: LC50 (the source's name); summary of the method: as §1
Dihydrofolate reductase = target: T2, Dihydrofolate reductase (Homo sapiens, UniProt P00374); assay: Inhibition of recombinant human DHFR assessed as reduction in conversion of DHF to THF measured every 30 secs for 6 mins by UV-Vis spectrophotometric method
T2 sequence (P00374 whole entry): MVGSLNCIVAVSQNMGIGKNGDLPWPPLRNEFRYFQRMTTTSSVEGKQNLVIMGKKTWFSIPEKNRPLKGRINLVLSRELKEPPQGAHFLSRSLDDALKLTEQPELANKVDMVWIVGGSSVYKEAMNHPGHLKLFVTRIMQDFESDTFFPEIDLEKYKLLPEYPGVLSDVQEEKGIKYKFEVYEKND

[3] = target: T3, Thioredoxin reductase 1, cytoplasmic (Homo sapiens) (UniProt Q16881); assay: Inhibition of thioredoxin reductase in human HCT116 cell lysate using thioredoxin as substrate at 0.001 to 1 uM after 16 hrs by end point insulin assay method
T3 sequence (whole entry): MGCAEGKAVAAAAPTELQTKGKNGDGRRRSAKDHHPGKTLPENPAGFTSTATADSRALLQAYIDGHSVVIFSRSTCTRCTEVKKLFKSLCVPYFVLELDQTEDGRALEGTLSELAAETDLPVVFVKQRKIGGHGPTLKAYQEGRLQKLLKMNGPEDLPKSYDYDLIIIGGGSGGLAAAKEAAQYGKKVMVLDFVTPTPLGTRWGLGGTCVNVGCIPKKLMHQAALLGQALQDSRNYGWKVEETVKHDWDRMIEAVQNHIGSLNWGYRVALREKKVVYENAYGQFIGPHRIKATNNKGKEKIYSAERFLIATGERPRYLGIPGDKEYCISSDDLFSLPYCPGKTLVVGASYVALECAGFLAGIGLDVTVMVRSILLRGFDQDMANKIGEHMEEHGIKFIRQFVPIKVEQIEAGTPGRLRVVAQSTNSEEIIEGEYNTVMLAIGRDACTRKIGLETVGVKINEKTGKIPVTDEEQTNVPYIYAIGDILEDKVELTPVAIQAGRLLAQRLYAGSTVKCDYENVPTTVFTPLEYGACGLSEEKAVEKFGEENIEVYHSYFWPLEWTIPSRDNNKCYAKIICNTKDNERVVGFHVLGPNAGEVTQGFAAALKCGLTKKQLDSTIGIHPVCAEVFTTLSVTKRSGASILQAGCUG

[4] = target: T3, Thioredoxin reductase 1, cytoplasmic (Homo sapiens); assay: Inhibition of thioredoxin reductase in human HCT116 cell lysate using thioredoxin as substrate after 16 hrs by end point insulin assay method
Summary of the method: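 HCT116 cells treated 16 h at 0.001 to 1 µM or 40 to 70 µM, then lysed. Stopped with 1 mM DTNB and 240 µM NADPH in 6 M guanidine HCl and Tris pH 8.0, read at A412. Given as % of DMSO-treated cells. Mean of three experiments.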

[5] = target: T4, Dihydrofolate reductase (Homo sapiens) (UniProt P00374); assay: Inhibition of DHFR in human HCT116 cell lysate assessed as reduction in conversion of DHF to THF at 40 to 70 uM after 16 hrs
T4 sequence (whole entry): T2 sequence (P00374 whole entry)
Summary of the method: (§3)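 HCT116 cells treated 16 h at 0.001 to 1 µM or 40 to 70 µM, then lysed. 400 µg lysate protein in PBS with 50 µM DHF and 200 µM NADPH, with matching controls containing 1 µM methotrexate. A340 decrease followed over 15 min at room temperature. MTX-sensitive rate given as % of DMSO-treated cells. Mean of three independent experiments.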

[6] = target: T4, Dihydrofolate reductase (Homo sapiens); assay: Inhibition of DHFR in human HCT116 cell lysate assessed as reduction in conversion of DHF to THF after 16 hrs; summary of the method: as §3

Compound | growth inhibition (GI) (MCF7) | IC50 [1] | IC50 [2] | growth inhibition (GI) (HCT-116) | IC50 (Dihydrofolate reductase) [µM] | GI50 (MCF7) [µM] | LC50 (concentration killing 50% of cells present at T0) (MCF7) [µM] | IC50 ([1]; read-out: IC50) [µM] | IC50 ([2]; read-out: IC50) [µM] | GI50 (HCT-116) [µM] | CC50 (HCT-116) [µM] | inhibition [3] | inhibition [4] | inhibition [5] | inhibition [6]
O=C(Cc1ccccc1)Cc1ccccc1 | inactive | Not Active | Not Active | inactive | – | – | – | – | – | – | – | – | – | – | –
CC1(C)N=C(N)N=C(N)N1OCCCCOc1cccc(/C=C/C(=O)c2ccccc2)c1 | – | – | – | – | 0.0048 | 0.086 | 15.5 | 3.8 | 6 | 0.034 | 34.7 | – | – | – | –
CC1(C)N=C(N)N=C(N)N1OCCCOc1cccc(C(=O)CCc2ccccc2)c1 | – | – | – | – | 0.0039 | 0.036 | 25.9 | – | – | 0.01 | 34.2 | – | – | – | –
CC1(C)N=C(N)N=C(N)N1OCCCOc1ccc(/C=C/C(=O)c2ccccc2)cc1 | – | – | – | – | 0.0064 | 0.062 | 35.3 | 25.7 | 35.9 | 0.035 | 39 | – | – | – | –
CC1(C)N=C(N)N=C(N)N1OCCCOc1ccc(C(=O)/C=C/c2ccccc2)cc1 | – | – | – | – | 0.0092 | 0.085 | 34 | 32.4 | 49 | 0.016 | 55.2 | – | – | – | –
CC1(C)N=C(N)N=C(N)N1OCCCCOc1ccc(/C=C/C(=O)c2ccccc2)cc1 | – | – | – | – | 0.004 | 0.141 | 14.8 | 21.1 | 31.6 | 0.026 | 42.9 | – | – | – | –
CC1(C)N=C(N)N=C(N)N1OCCCOc1cccc(C(=O)/C=C/c2ccccc2)c1 | – | – | – | – | 0.009 | 0.076 | 20.2 | 8.2 | 10.8 | 0.011 | 42.7 | inactive | Dose-dependent effect | Active | Dose-dependent effect
CC1(C)N=C(N)N=C(N)N1OCCOc1ccc(/C=C/C(=O)c2ccccc2)cc1 | – | – | – | – | 0.0534 | 0.512 | 47.7 | 21.1 | 29.8 | 0.706 | 81.9 | – | – | – | –
CC1(C)N=C(N)N=C(N)N1OCCOc1cccc(/C=C/C(=O)c2ccccc2)c1 | – | – | – | – | 0.0592 | 0.623 | 38.8 | 4 | 5.7 | 0.145 | 52.2 | – | – | – | –
CC1(C)N=C(N)N=C(N)N1OCCOc1cccc(C(=O)/C=C/c2ccccc2)c1 | – | – | – | – | 0.0356 | 0.719 | 40.7 | 6.9 | 10.8 | 0.17 | 49.9 | – | – | – | –
NC1=NC2(CCCC2)N(OCCOc2cccc(C(=O)/C=C/c3ccccc3)c2)C(N)=N1 | – | – | – | – | 0.0131 | 0.77 | 16.1 | 4.6 | 8 | 0.26 | 24.1 | – | – | – | –
CC1(C)N=C(N)N=C(N)N1OCCCCOc1cccc(C(=O)/C=C/c2ccccc2)c1 | – | – | – | – | 0.0042 | 0.122 | 11.3 | 6.7 | 11.2 | 0.051 | 30.3 | inactive | Dose-dependent effect | Active | Dose-dependent effect
CC1(C)N=C(N)N=C(N)N1OCCCCOc1ccc(C(=O)/C=C/c2ccccc2)cc1 | – | – | – | – | 0.0034 | 0.087 | 14.2 | 27 | 44.5 | 0.039 | 24 | – | – | – | –
CC1(C)N=C(N)N=C(N)N1OCCCOc1cccc(/C=C/C(=O)c2ccccc2)c1 | – | – | – | – | 0.0032 | 0.013 | 29.8 | 2.8 | 4.1 | 0.011 | 48.2 | – | – | – | –
CC1(C)N=C(N)N=C(N)N1OCCOc1ccc(C(=O)/C=C/c2ccccc2)cc1 | – | – | – | – | 0.0141 | 0.584 | 40.1 | 20.4 | 43.3 | 0.572 | 50.1 | – | – | – | –
CN(Cc1cnc2nc(N)nc(N)c2n1)c1ccc(C(=O)N[C@@H](CCC(=O)O)C(=O)O)cc1 [METHOTREXATE] | – | – | – | – | – | 0.024 | – | – | – | 0.015 | > 100 | – | – | – | –
